# Test: Toxicity liver stage against HepG2, at 10uM
# Format: cell-based
# Parameters: test concentration 10 uM, cell line HepG2-A16-CD81EGFP
# Conditions: human, HepG2-A16-CD81EGFP cells; read-out: INHIBITION
# Outline: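 Uninfected HepG2-A16-CD81EGFP cells, 3 × 10^3 per well, 1536-well, plated on prespotted compound at 10 μM final, parasite-free screening media added to match infected plates; puromycin 10 μM positive, DMSO 0.5% negative; run in parallel with 48 h PbLuc assay at 37 °C, 5% CO2; viability by CellTiter-Glo luminescence, normalized to controls.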
row,Compound,cytotoxicity at 10 µM
1,Cc1nc(SCC(=O)Nc2ccc(C(N)=O)cc2)c(C#N)c(C)c1C,-5.28%
2,Cc1nc(-c2ccc(S(=O)(=O)N3CCC4(CC3)OCCO4)cc2)co1,1.69%
3,Cc1nnc(SCC(=O)c2cc3c(cc2Cl)NC(=O)C3)s1,5.42%
4,O=S(=O)(Nc1cnc(N2CCOCC2)nc1)c1cccc(F)c1,-19.2%
5,COCC(=O)Nc1ccccc1-c1ccc(=O)n(C)n1,4.51%
6,CN(C)C(=O)CN1C[C@H]2CCN(C(=O)C3CCCO3)CC[C@H]2S1(=O)=O (some centres undefined),20.6%
7,c1cc(CN2C[C@@H]3OCCN(CC4CCCO4)[C@@H]3C2)co1 (some centres undefined),4.8%
8,Cc1ccc(C(=O)N2C[C@@H]3CN(S(C)(=O)=O)CCO[C@@H]3C2)s1,-4.75%
9,Cc1ccc(CN2Cc3ccnn3CC(COCc3cccnc3)C2)o1 (centres undefined),-143%
10,CC(C)NC(=O)N1CCC2(CC(=O)N(c3ccsc3)C2)C1 (centres undefined),-7.99%
11,O=C(NCC1CC1)C1CN(C(=O)Cc2cccs2)CC12CCOCC2 (centres undefined),4.76%
12,C[C@H]1CN(Cc2cnn(C)c2)C[C@@]12CCN(Cc1cccnc1)C2=O,8.99%
13,O=C([C@H]1CCCO1)N1CCc2ncnc(NC3CC3)c2CC1,-12.6%
14,Cn1c(=O)n(C)c2nc(Cl)c(CC(=O)c3ccc(F)cc3)n2c1=O,6.28%
15,CC(=O)Nc1nc(C2CCN(C(=O)c3cncs3)CC2)cs1,-8.91%
16,CC(=O)N1CCCC1c1nc(C)cc(-c2ccc(F)cc2)n1 (centres undefined),9.88%
17,Cc1c[nH]nc1C1CCCCN1C(=O)CNS(C)(=O)=O (centres undefined),-9.19%
18,CNc1cncc(C2CCCN2Cc2ccnc(C)n2)n1 (centres undefined),-11.4%
19,Cc1nc2ccc(C(=O)N3CCn4c(nnc4C4CC4)C3)cc2nc1C,-3.22%
20,Cc1noc(C)c1C(=O)N1CCC(c2[nH]ncc2S(C)(=O)=O)C1 (centres undefined),-9.83%
21,CCCn1cc(C(=O)N2CCOC(c3nc(-c4cccs4)no3)C2)cn1 (centres undefined),-4.22%
22,COc1ccc(CN(C)CC2(O)CCN(C(=O)c3cccn3C)C2)cc1 (centres undefined),5.4%

row,Compound,cytotoxicity at 10 µM
1,CC(CN1CCCC1=O)NC(=O)NCc1ccccc1-n1cccn1 (centres undefined),3.33%
2,Cc1cc(C)cc(OCCN(C)C2CCOC2=O)c1 (centres undefined),-143%
3,CCN1CCN(C(=O)C2CCOC2)c2ccccc21 (centres undefined),2.54%
4,c1ccc2oc(N3CCC(c4nncn4C4CC4)CC3)nc2c1,12.7%
5,Cc1ccc(OCC(C)NS(=O)(=O)Cc2ccon2)cc1 (centres undefined),-4.84%
6,COC(=O)CSCc1nc(-c2ccc(Cl)cc2)no1,3.77%
7,O=C(CC1CCCC1)NCCn1nc2ccccn2c1=O,9.97%
8,Cc1cc(N2CCN(c3nc4ccccc4cc3CO)CC2)nc(C)n1,7.86%
9,Cc1cc(C2CCCN2C(=O)NCc2ccccn2)on1 (centres undefined),1.47%
10,CC(C)c1cc(C(=O)N2CCCN(Cc3ccccc3)CC2)n[nH]1,-5.41%
11,Cc1cc(CN(Cc2cccnc2)CC2CCCO2)on1 (centres undefined),-7.03%
12,CC(Cn1cccn1)NCC(=O)NC1(C#N)CCCCC1 (centres undefined),-3.6%
13,CCOC(C)c1noc(CN2CCCNCC2)n1 (centres undefined),5.44%
14,CC(C)NC(=O)c1cc(Br)cc(S(=O)(=O)N2CCOCC2)c1F,6.17%
15,CCCC1SCCN1C(=O)c1ccc(-n2ncc(C#N)c2N)cc1 (centres undefined),9.15%
16,Cc1nc(C)c(CCNC(Cc2ccncc2)C(F)(F)F)s1 (centres undefined),-4.96%
17,Cc1cc(C(=O)NCCN2CCCc3ccccc32)[nH]n1,0.868%
18,CC(C(=O)Nc1ccc2ccccc2c1)N1CCC(n2ccnc2)CC1 (centres undefined),-4%
19,COC(=O)CN1CCSC(c2ccccc2)C1 (centres undefined),17.8%
20,Cc1noc(C)c1C(=O)N1CCSc2ccc(Cl)cc21,-108%
21,CSc1ccc(C)c(C(=O)Nc2c(C(N)=O)n[nH]c2C)c1,3.36%
22,CC(c1ncc(-c2ccccc2)o1)N1CCN(C(=O)N(C)C)CC1 (centres undefined),-12.1%

row,Compound,cytotoxicity at 10 µM
1,CN(C)C(=O)CN1CCc2ncnc(C3CC3)c2CC1,-94.1%
2,Cn1cc(C2COC3(CCN(C(=O)Cc4ccccc4)CC3)C2)cn1 (centres undefined),-108%
3,CN1CC[C@]2(CN(S(C)(=O)=O)C[C@H]2c2ccccc2)C1=O,-120%
4,CCOCc1cnc2n1CCN(C(=O)c1ccoc1C)C2C (centres undefined),-98.3%
5,CC(C)CN1C(=O)CO[C@@H]2CN(C(=O)C3CCOC3)C[C@H]21 (some centres undefined),-70.3%
6,O=C(c1ccsc1)N1CCN2C[C@H](OCc3ccccn3)C[C@H]2C1,-71.8%
7,CC(=O)N1CC[C@@H]2CN(C(=O)c3ccco3)CCO[C@@H]2C1,2.93%
8,c1cnc(OCc2nnc3n2CCN(CC2CC2)C3)nc1,-1.93%
9,CCNc1nc(-c2cccnc2)c(-c2ccnc(N3CCCC3)n2)s1,-5.14%
10,CCn1ncc2c1NC(=O)CC2c1cnc(NCc2ccccc2)nc1 (centres undefined),-6.27%
11,O=C(CCc1ccccc1F)N1CCCC(OCc2cccnc2)C1 (centres undefined),-5.44%
12,Cc1nc2c(c(=O)[nH]1)CN(C(=O)CCC1CCCN(C)C1)C2 (centres undefined),-7.76%
13,O=C([C@@H]1CCCO1)N1CCC(Cn2cc(-c3ccsc3)nn2)CC1,3.43%
14,CN(c1ncccc1CNS(=O)(=O)N1CCOCC1)C1CCCCC1,6.39%
15,CCN(C(C)=O)C1CCN(c2nccc(CCC(F)(F)F)n2)C1 (centres undefined),-4.39%
16,CCC[C@H]1CN(Cc2cscn2)C[C@@H]1NC(=O)C1(COC)CCC1,-5.69%
17,CCSc1ncc(-c2cc(C3CCC3)nc(N)c2C#N)cn1,6.67%
18,Cc1ccc(C(=O)N2CCSCC2)cc1N1CCNC1=O,-6.33%
19,CC(CCn1cccn1)Nc1ccc(-c2nccn2C)nn1 (centres undefined),1.39%
20,CCn1nc(C)c(NC(=O)CN2CCC(c3ccccc3Cl)C2)c1C (centres undefined),-7.58%
21,CN1CCC(Cc2nc(-c3cnccn3)n(C3CCS(=O)(=O)C3)n2)CC1 (centres undefined),-2.64%
22,COC(=O)c1cccc(-c2nc(CC3CCN(C)CC3)no2)c1,-1.6%

row,Compound,cytotoxicity at 10 µM
1,O=C(NC1CCCCC1)[C@H]1CNC[C@@H](COc2cccnc2)C1,-8.98%
2,Cc1nc(N(CCC(N)=O)Cc2ccccc2)c2nc(C)oc2n1,-3.86%
3,CN(Cc1n[nH]c2c1CCCC2)C(=O)c1cccc(CCC(C)(C)O)c1,-3.87%
4,COc1ccccc1N1CCN(C(=O)CCCS(N)(=O)=O)C(C)C1 (centres undefined),6.15%
5,O=C(NCCc1ccccc1)c1cccc(S(=O)(=O)NC2CCOC2)c1 (centres undefined),3.52%
6,Cc1cccnc1NCCNC(=O)C1CCN(Cc2ccco2)CC1,-2.51%
7,Cc1nc(O)cc(C2CCCN(Cc3c(Cl)cncc3Cl)C2)n1 (centres undefined),-5.4%
8,Cc1nn(C)c(C)c1CN(C)C1CCN(c2ncnc3[nH]cnc23)CC1,-76.7%
9,O=C(NCCC1COc2ccccc2O1)c1ccc(-c2cn[nH]c2)nc1 (centres undefined),4.65%
10,c1coc(-c2nc3c(c(NCc4n[nH]c5c4CCC5)n2)CCNCC3)c1,-3.36%
11,CCc1[nH]c2c(CNC(=O)C3CCS(=O)(=O)CC3)cc(C)cc2c1C,1.87%
12,Cc1ccc(CN2CCC(n3cc(C(O)c4ccccc4)nn3)CC2)o1 (centres undefined),2.11%
13,N#CC1CCCN(c2nc(-c3ccccc3)nc3c2CCNCC3)C1 (centres undefined),-0.468%
14,CN(C)C(C(=O)N1CCC(N2CCSCC2)CC1)c1ccccc1F (centres undefined),9.22%
15,Cc1nn(CC(C)C)c(N(C)C)c1CNCc1ccc2c(c1)OCO2,-1.05%
16,CCN(c1ccc(C(=O)N2CCCC2c2cnn(C)c2)cn1)C(C)C (centres undefined),-0.607%
17,CNC(=O)NC(=O)CN1CCN(c2ccc(C(=O)OC)cc2)CC1C (centres undefined),-1.98%
18,COCC(c1cccc(C(F)(F)F)c1)N(C)C(=O)c1ccco1 (centres undefined),-9.07%
19,Cc1ccc(-c2noc(CN3CCOC(Cn4cccn4)C3)n2)cc1 (centres undefined),-5.98%
20,Cc1nc(C)n(CC2CCCN(CCOc3cccc(F)c3)C2)n1 (centres undefined),-3.18%
21,CC(C(=O)NCCN1CCCCCC1)n1cncn1 (centres undefined),-1.4%
22,O=C(Nc1cccc(N2CCCC2)c1)C1CCCN1c1nccs1 (centres undefined),-6.08%

row,Compound,cytotoxicity at 10 µM
1,CC(C)Cc1noc(CN2CCN(CCO)CC2)n1,-1.22%
2,CCn1c(CN2CCC(O)(C(=O)OC)CC2)nc2c(F)cccc21,-9.73%
3,c1coc(-c2noc(CN3CCCC(Cn4cncn4)C3)n2)c1 (centres undefined),-7.23%
4,Cc1ccc(C(=O)CCC(=O)N2CCC(c3nncn3C)CC2)cc1,-9.86%
5,CCC1CN(CC(=O)N2CCC2)CCN1CCOC (centres undefined),-9.78%
6,Cn1ccc(C(=O)NCc2cccc(CN3CCCC3)c2)cc1=O,-3.07%
7,O=C(CC1CC1)N1CCC2(CC1)CN(Cc1cccnc1)C(=O)CO2,3.59%
8,CNC(=O)N1CCC2(CC1)c1ncc(C)n1CCN2C,5.22%
9,CCS(=O)(=O)N1CCC2(C1)C(=O)N(C)CCN2Cc1ccncc1 (centres undefined),-4.78%
10,CCc1ccc(CN2Cc3nccn3CC(CN3CCOCC3)C2)o1 (centres undefined),-87.9%
11,CCS(=O)(=O)N1Cc2nnn(C)c2C(COCCN(C)C)C1 (centres undefined),1.55%
12,Cc1nc(COC[C@@H]2CCC[C@@]23CN(C)CCO3)cs1,-88.9%
13,CC(C)CCN1CCc2c(C(=O)N(C)Cc3ccccn3)nn(C)c2C1,-0.449%
14,Cc1noc(C)c1CN1Cc2cn(C)nc2C(COCC2CC2)C1 (centres undefined),-73%
15,COCCN1CCC2(CC1)CC(N1CCOCC1)c1ccc(C)cc12 (centres undefined),-106%
16,Cc1ccc(N2CCO[C@H]3CN(Cc4cc(C)on4)CC[C@H]3C2=O)cn1,-72.2%
17,COc1ccc(CN2C[C@H](N3CCCC3=O)[C@@H]3OCCC[C@@H]32)cc1,9.51%
18,Fc1cnc(N2CCOC3(CCN(Cc4cccs4)CC3)C2)nc1,0.73%
19,COc1ccc(CN(C)CC(O)COCc2ccccc2Cl)c(OC)c1 (centres undefined),18.8%
20,NCC1CCC(C(NC(=O)c2ccccc2)c2ccccn2)CC1 (centres undefined),0%
21,c1ccc(-c2cc(CN3C[C@H]4CC[C@@H](C3)N(CC3CC3)C4)on2)cc1,-4%

# From ChEMBL document CHEMBL4513216, “Probing the Open Global Health Chemical Diversity Library for Multistage-Active Starting Points for Next-Generation Antimalarials” (ACS Infect Dis, 2020)
